E-selectin induc = induces E-selectin expression in human endothelial cells | P16581 | hit rate 0.37% among 260,000 | activation, % at 7.58 µM | HUVEC E-selectin immunofluorescence imaging; normalized: neutral wells 0, TNF-alpha wells 100 | AID 686992;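 active = mean E-selectin-positive cell signal at least 10% of the positive control, reached in at least 60% of replicates, without over 20% cell loss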
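Material: HUVEC primary endothelial cells; Amount: 3,000 cells per well; Dosing: single concentration; Medium: EGM-2 growth medium on 0.1% gelatin-coated wells; Read-out basis: percent E-selectin-positive cells; Signal: immunofluorescence imaging; Control set: TNF-alpha, DMSO.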
INS-1E GSIS act = primary screen for activators of insulin secretion dependent on glucose, INS-1E cells, GLuc reporter luminescence. INS-1E GLuc reporter insulin secretion, 2-3 h. activation, % at 16.6 µM. hit rate 0.61% among 370,000. AID 743287;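 active = lowest replicate activation of at least 40%, so every replicate reaches that level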;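 note: 0% = median of neutral control wells and 100% = median of IBMX positive control wells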
MLL AF4-AF9 inh = inhibitors of human MLL-AF4/AF9 interaction. AID 651704. AlphaScreen, biotin-AF4 peptide binding to FLAG-AF9. inhibition, % at 10 µM. hit rate 0.47% among 350,000;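 active = every replicate reaching a set inhibition limit, whatever the replicate mean, cut at about 25% in these data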;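 note: 0% = plate neutral control median and 100% = total signal loss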
Target sequence (P42568 whole entry, looked up): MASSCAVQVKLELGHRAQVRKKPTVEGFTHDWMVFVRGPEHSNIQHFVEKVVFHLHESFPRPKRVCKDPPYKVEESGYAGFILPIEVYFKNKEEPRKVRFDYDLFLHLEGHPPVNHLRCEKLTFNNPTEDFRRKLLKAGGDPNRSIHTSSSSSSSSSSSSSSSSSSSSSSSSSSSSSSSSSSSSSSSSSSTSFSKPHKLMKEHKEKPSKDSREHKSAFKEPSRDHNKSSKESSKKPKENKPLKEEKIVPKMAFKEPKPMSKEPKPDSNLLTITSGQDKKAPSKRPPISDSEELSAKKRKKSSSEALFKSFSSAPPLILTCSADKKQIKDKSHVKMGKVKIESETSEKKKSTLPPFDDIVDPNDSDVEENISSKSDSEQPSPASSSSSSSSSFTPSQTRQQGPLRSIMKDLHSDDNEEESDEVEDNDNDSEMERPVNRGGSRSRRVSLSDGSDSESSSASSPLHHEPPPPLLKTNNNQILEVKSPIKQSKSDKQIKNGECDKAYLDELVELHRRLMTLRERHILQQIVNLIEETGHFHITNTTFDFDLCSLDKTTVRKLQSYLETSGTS
Ecoli rRNA inh = selective bacterial rRNA inhibition in E. coli | E. coli WT GFP vs humanized-ribosome RFP mutants, fluorescence, 24 h; stronger effect = lower value; DMSO median 0, no signal -100 | GFP signal change (wild-type ribosome), % (test concentration not listed) | hit rate 1.6% among 350,000 | AID 720706;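 active = significant combined selectivity score with lowered wild-type GFP, culture density cut under 30%, mutant RFP and density less affected; inactive = any of these conditions unmet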
RAD52 anneal inh = blocks human RAD52 DNA annealing | P43351 | recombinant RAD52 DNA annealing, FRET fluorescence | hit rate 0.46% among 360,000 | inhibition, % at 18.7 µM;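 active = every replicate showing at least 50% inhibition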
RAD54 inh = RAD54 (human) branch migration inhibition | Q92698 | AID 602329 | inhibition, % at 10.4 µM | hit rate 0.14% among 360,000 | RAD54 Holliday junction branch migration, FAM/BHQ fluorescence;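 active = mean normalized replicate activity at least 40 and at least half of replicates scoring 40 or more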;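 note: 0% = median of neutral control wells and 100% = median of positive control wells; inhibitors cause a drop in the FAM fluorescence signal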
* hit, by the source's call; · = not tested or not shown; ! = not active in a repeat. Shown are actives, neighbours in structure and some others; about 2.6% of the full set was active somewhere.

SMILES	E-selectin induc	INS-1E GSIS act	MLL AF4-AF9 inh	Ecoli rRNA inh	RAD52 anneal inh	RAD54 inh
Cc1ccc(-c2ccc(C3[C@@H]4CN(Cc5cccc(F)c5)C[C@H]3N4)cc2)cc1 (some centres undefined)	1	997*	7	-55	54*	·
C[C@H](CO)N1C[C@H](C)[C@@H](CN(C)Cc2ccc(Oc3ccccc3)cc2)Oc2c(NC(=O)c3ccncc3)cccc2C1=O	0	-42	25*!	-22	-10	1
CCOc1ccc(CCNC(=O)CS(=O)(=O)Cc2nc(-c3ccc(OC)cc3)oc2C)cc1	·	-15	-1	9	-22	4
C[C@H]1CN([C@@H](C)CO)C(=O)Cc2cc(NC(=O)Cc3ccccc3)ccc2O[C@H]1CN(C)CC1CCCCC1	0	6	-2	1	3	3
Cc1ccc(N2C(=O)[C@@H]3C(c4cccnc4)=NO[C@@H]3C2=O)c(C)c1	31*	0	0	33	-10	·
CCNC(=O)C[C@H]1CC[C@H]2[C@@H](COc3ccc(NC(=O)Nc4cccc(OC)c4)cc3C(=O)N2C)O1	0	-1	·	1	·	-5
CNC[C@@H]1Oc2c(NC(=O)Nc3ccccc3)cccc2C(=O)N([C@H](C)CO)C[C@H]1C	0	6	-1	1	-17	4
CCN(CC)S(=O)(=O)c1cccc(NC(=O)COc2ccc(F)cc2Br)c1	-4	-23	-1	-27*	1	·
O=C(O)CCCC(=O)N1CCN(c2nc(-c3ccccc3)c3ccccc3n2)CC1	0	61*	0	-13	0	3
COc1ccccc1NC(=O)N1CC[C@@H]2[C@H]1c1cc(C#Cc3ccc(F)cc3)ccc1N(C)[C@@H]2CO	0	13	-3	-2	70*	6
C[C@@H]1CN([C@@H](C)CO)C(=O)c2cc(-c3cccnc3)cnc2O[C@H]1CN(C)C(=O)c1ccccc1F	1	25	0	0	-2	-5
Oc1ccc(/C=N/N(Cc2ccccc2)c2ccccc2)c(O)c1O	-2	-11	27*	-6	-8	·
Cc1cccc2cc(CN(CCCN(C)C)C(=S)NCCc3ccccc3)c(=O)[nH]c12	4	·	9	-17*	8	7
O=C(c1ccc(Cl)cc1)N1CCN(c2ccnc3cc(Cl)ccc23)CC1	·	-48	1	-29*	-1	·
Cc1c(Cc2ccccc2)c(=O)oc2c(C)c(OC(C)C(=O)NCC3CCC(C(=O)O)CC3)ccc12 (centres undefined)	·	5	0	-21*	-9	18
C[C@H](CO)N1C[C@H](C)[C@@H](CN(C)C(=O)CN(C)C)Oc2cc(C3=CCCCC3)ccc2S1(=O)=O	0	7	-1	2	38	-2
CCOC(=O)c1ccc(-n2c(N)c(C(=O)NCc3ccco3)sc2=S)cc1	·	-5	24	-26*	6	0
COc1ccc2c3c(n(C)c2c1)[C@@H](CO)N(Cc1ccccc1OC)CC31CCN(C)CC1	0	-4	26*	2	-20	·
C[C@@H]1CN([C@H](C)CO)C(=O)c2c(c3ccccc3n2C)-c2ccccc2CO[C@H]1CN(C)Cc1ccc(Cl)c(Cl)c1	2	-7	0	6	2	·
CN(C)CC(=O)Nc1ccc2c(c1)[C@H]1C[C@H](CC(=O)NCc3ccc(-c4ccccc4)cc3)O[C@H](CO)[C@H]1O2	0	-12	5	-9	62*	-1
COc1ccc(NC(=O)N(C)C[C@@H]2Oc3ccc(NC(=O)c4ccncc4)cc3CC(=O)N([C@@H](C)CO)C[C@@H]2C)cc1	81*	9	-2	4	-7	0
Cc1cc(C(F)F)n2ncc(C(=O)NCc3ccccc3F)c2n1	·	2	-6	-5	-5	·
O=C(C[C@@H]1C=C[C@H](NS(=O)(=O)c2ccccc2)[C@@H](CO)O1)NCc1ccncn1	0	-3	-2	3	-11	-3
COc1ccc(C)c(-n2c(=O)n(Cc3ccccc3)c(=O)c3[nH]cnc32)c1	3	63*	1	-7	-13	3
O=S(=O)(NCc1csc(-c2cccs2)n1)c1cccs1	·	-3	2	-18	-11	·
SMILES	E-selectin induc	INS-1E GSIS act	MLL AF4-AF9 inh	Ecoli rRNA inh	RAD52 anneal inh	RAD54 inh
Fc1ccc2c(c1)/C(=N/Nc1ccccn1)CCS2	0	3	17	-22*	4	·
COc1ccc(C(=O)NNC(=O)c2ccc(S(=O)(=O)N3CCCCC3)cc2)cc1	1	3	1	5	-10	·
CS(=O)(=O)N1[C@H](C(=O)NC2CCC2)[C@@H](CO)[C@@H]2Cn3c(ccc(-c4ccccc4)c3=O)[C@@H]21	0	5	2	-1	-2	0
C[C@@H]1CN([C@H](C)CO)C(=O)c2cc(NC(=O)c3ccccc3)ccc2O[C@@H](C)CCCCO[C@H]1CN(C)S(=O)(=O)c1ccc(Cl)cc1	1	-9	0	5	-33	-1
Cc1ccc(-c2ccc([C@@H]3[C@@H]4CN(Cc5ccccc5F)C[C@H]3N4)cc2)cc1	0	83*	·	-58	·	·
O=C(Cc1ccccn1)N1CC2(C1)[C@H](c1ccccc1)[C@H](CO)N2C(=O)c1ccncc1	0	2	-3	4	-252	·
C[C@@H]1CCCCO[C@H](CN(C)C(=O)c2ccccc2)[C@H](C)CN([C@@H](C)CO)C(=O)c2cc(NS(=O)(=O)c3cccs3)ccc2O1	·	-24	2	-2	-18	-1
Oc1cc2c(cc1C(c1ccc(Cl)c(Cl)c1)N1CCCC1)OCO2 (centres undefined)	·	4	27*	-15	-6	·
COc1ccc(CCNS(=O)(=O)c2cn(C)nc2C)cc1OC	-1	21	0	7	3	-2
COc1ccc(NC(=O)N(C)C[C@H]2Oc3c(NS(=O)(=O)c4cccs4)cccc3C(=O)N([C@H](C)CO)C[C@H]2C)cc1	-7	7	1	-1	-1	-2
Cn1c(C(=O)NC2CCCCC2)cc2c(=O)n(C)c3ccccc3c21	0	·	0	·	-1	8
CCN(Cc1ccccc1)C(=O)c1cc(-c2ccc(OC)c(OC)c2)nc2ccccc12	0	50	2	-8	-7	-7
COc1ccc(/C=C/c2nc(-c3ccccc3O)n[nH]2)cc1OC	·	-9	·	·	·	1
COc1ccc(S(=O)(=O)N(C)C[C@@H]2Oc3c(NS(=O)(=O)c4ccc(F)cc4)cccc3C(=O)N([C@H](C)CO)C[C@@H]2C)cc1	62*	-19	·	-7	·	-6
CCCc1cc(=O)oc2cc(OCC(=O)NC3CCN(Cc4ccccc4)CC3)ccc12	·	44*	0	5	-8	2
O=C(C[C@@H]1CC[C@H]2[C@@H](COC[C@H](O)CN2C(=O)c2ccc(F)cc2)O1)Nc1ccc(-c2ccccc2)cc1	38*	-29	6	1	-140	-3
O=C(C[C@@H]1C[C@H]2c3cc(NC(=O)CC4CC4)ccc3O[C@H]2[C@H](CO)O1)NCc1ccccn1	0	3	1	3	1	-7
COc1cccc(-c2ccc3c(c2)[C@@H]2[C@@H](CCN2C(=O)NC2CCCC2)[C@H](CO)N3C)c1	-1	0	26*	-6	3	-1
